# Assay results of several laboratories.
# Compare with care: the assays were run in different laboratories.
# Read-out: microbial growth
Compound,organism,assay,test system,setting,MIC
CC(/C=C/C(O)=C1/C(=O)CNC1=O)=C\[C@@H](C)[C@H]1O[C@@]2(C)O[C@H](C(=O)[C@@H]3O[C@@]32C)[C@@H]1C,Bacillus anthracis,,34F2,,12.5 µM
CCCCCCCCCCCC(=O)C(F)(F)P(=O)(O)O,Bacillus anthracis,,STERNE34F2,,200 µg/mL
CC(=O)NCN1N=C(C)C(=NNn2c(-c3ccccc3)nc3ccccc3c2=O)C1=O,Vibrio cholerae,broth dilution,,24 h,59.9 µM
CC1=CC[C@H]2O[C@]1(C)O[C@H]([C@H](C)/C=C(C)/C=C/C(O)=C1/C(=O)CNC1=O)[C@H]2C,Bacillus anthracis,,34F2,,3.13 µM
O=C1NN=C(N=Cc2ccc(O)cc2O)C1=NNn1c(-c2ccccc2)nc2ccccc2c1=O,Vibrio cholerae,broth dilution,,24 h,53.5 µM
O=C(CCCCCCCCCCOc1ccccc1)CP(=O)(O)O,Bacillus anthracis,,STERNE34F2,,> 200 µg/mL
CC1=CC(=O)[C@H]2O[C@]1(C)O[C@H]([C@H](C)/C=C(C)/C=C/C(O)=C1/C(=O)CNC1=O)[C@H]2C,Bacillus anthracis,,34F2,,6.25 µM
CN[C@@H]1[C@H](O)[C@H](NC)[C@H]2O[C@@]3(O)C(=O)C[C@@H](C)O[C@H]3O[C@@H]2[C@H]1O,Streptococcus pyogenes,broth dilution,ATCC700294,,25 µg/mL
CNC(=O)[C@@H](C)[C@H]1C(=O)/C(=C(O)/C=C/C(C)=C/[C@@H](C)[C@H]2O[C@@]3(C)O[C@H](C=C[C@@]34CO4)[C@@H]2C)C(=O)N1[C@@H]1CC[C@H](O)[C@H](C)O1,Bacillus anthracis,,34F2,,> 100 µM
CC1=NN(CNc2ccccc2[N+](=O)[O-])C(=O)C1=NNn1c(-c2ccccc2)nc2ccccc2c1=O,Vibrio cholerae,broth dilution,,24 h,50.4 µM
CCCCCC/C=C\CCCCCCCCCC(=O)NP(=O)(O)O,Bacillus anthracis,,STERNE34F2,,100 µg/mL
CC1=NN(CNC(=O)c2ccccn2)C(=O)C1=NNn1c(-c2ccccc2)nc2ccccc2c1=O,Vibrio cholerae,broth dilution,,24 h,52 µM
CCCCCCCC(=O)NP(=O)(O)O,Bacillus anthracis,,STERNE34F2,,> 200 µg/mL
